Among the data in ChEMBL document CHEMBL1147798, “Novel bis(1H-indol-2-yl)methanones as potent inhibitors of FLT3 and platelet-derived growth factor receptor tyrosine kinase” (J Med Chem, 2006) are IC50 and Activity values, retold here.

pIC50: −log10 of the molar value. Active and inactive are the calls of the source. No cut-off for these calls is given here.

Test [1] concerns the target Platelet-derived growth factor receptor (Mus musculus, UniProt P05622+P26618). In words: Inhibition of endogenous PDGFR in Swiss3T3 fibroblasts.
Test [2] concerns the target T1, Receptor-type tyrosine-protein kinase FLT3 (Homo sapiens, UniProt P36888).
T1 sequence (P36888 whole entry): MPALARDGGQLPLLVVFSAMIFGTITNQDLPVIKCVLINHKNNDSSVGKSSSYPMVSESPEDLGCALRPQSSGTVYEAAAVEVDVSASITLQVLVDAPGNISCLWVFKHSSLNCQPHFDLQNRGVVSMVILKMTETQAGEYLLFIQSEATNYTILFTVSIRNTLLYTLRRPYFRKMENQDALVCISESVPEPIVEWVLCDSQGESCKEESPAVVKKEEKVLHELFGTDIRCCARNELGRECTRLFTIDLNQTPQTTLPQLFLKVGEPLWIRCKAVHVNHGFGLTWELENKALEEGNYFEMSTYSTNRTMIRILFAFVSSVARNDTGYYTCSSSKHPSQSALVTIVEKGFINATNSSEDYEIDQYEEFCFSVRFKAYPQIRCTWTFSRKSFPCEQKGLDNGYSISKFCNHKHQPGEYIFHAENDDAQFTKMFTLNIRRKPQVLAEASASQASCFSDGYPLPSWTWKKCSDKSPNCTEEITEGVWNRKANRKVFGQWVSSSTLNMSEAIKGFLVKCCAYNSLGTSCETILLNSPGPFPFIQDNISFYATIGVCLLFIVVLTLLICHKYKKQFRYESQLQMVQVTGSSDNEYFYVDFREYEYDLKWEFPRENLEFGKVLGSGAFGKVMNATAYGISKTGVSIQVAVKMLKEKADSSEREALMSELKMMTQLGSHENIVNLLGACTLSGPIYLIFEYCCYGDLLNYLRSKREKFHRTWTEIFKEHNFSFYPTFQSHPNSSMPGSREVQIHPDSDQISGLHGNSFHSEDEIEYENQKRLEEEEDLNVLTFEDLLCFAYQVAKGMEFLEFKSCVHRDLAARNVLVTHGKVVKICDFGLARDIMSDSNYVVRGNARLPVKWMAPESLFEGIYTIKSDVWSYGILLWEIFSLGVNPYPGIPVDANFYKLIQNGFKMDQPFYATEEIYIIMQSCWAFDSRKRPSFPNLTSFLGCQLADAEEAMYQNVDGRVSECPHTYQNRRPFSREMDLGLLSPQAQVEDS
As to the kind of experiment: Inhibition of endogenous FLT3 in EOL1 cells. The format is cell-based.

In test [3] the target is T1, Receptor-type tyrosine-protein kinase FLT3. In words: Inhibition of human FLT3.
In test [4] the target is Platelet-derived growth factor receptor beta (Homo sapiens, UniProt P09619). As to the kind of experiment: Inhibition of human PDGFR beta.
Test [5] concerns the target Tyrosine-protein kinase ABL1 (Homo sapiens, UniProt P00519). In words: Inhibition of recombinant Abl. The method in brief: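 0.5 µg GST-c-Abl catalytic domain preincubated 10 min on ice with inhibitor (DMSO stock) in 50 mM Tris-HCl pH 7.5, 10 mM MgCl₂, 10 µM orthovanadate, 1 mM DTT; [³²Pγ]ATP, final ATP 111 nM, 30 °C 30 min; SDS-PAGE; autophosphorylation radioactivity normalized to Coomassie-stained protein.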

A further test addresses Bcr/Abl fusion protein (Homo sapiens, UniProt P00519). As to the kind of experiment: Inhibition of oncogenic Bcr-Abl kinase in K562 cells. The format is cell-based. The method in brief: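 K562 cells, 2 × 10⁶ in 1 mL serum-free RPMI1640, inhibitor or 1% DMSO at 37 °C for 2 h; lysates immunoblotted with anti-pAbl and anti-Abl to gauge Bcr-Abl autophosphorylation.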
For test [6], the target named is Mast/stem cell growth factor receptor Kit (Homo sapiens) (UniProt P10721). As to the kind of experiment: Inhibition of DNA synthesis in IL3 dependent FDC-P1 cells expressing KIT D814V mutant. The test is classed as functional, cell-based. The method in brief:
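Parental FDC-P1 cells or FDC-P1 lines expressing KIT variants treated 42 h with compound, with or without IL-3 or stem cell factor; DNA synthesis measured as [³H]thymidine incorporation.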

Sequence of Platelet-derived growth factor receptor beta (P09619 whole entry, the tested form may be a part): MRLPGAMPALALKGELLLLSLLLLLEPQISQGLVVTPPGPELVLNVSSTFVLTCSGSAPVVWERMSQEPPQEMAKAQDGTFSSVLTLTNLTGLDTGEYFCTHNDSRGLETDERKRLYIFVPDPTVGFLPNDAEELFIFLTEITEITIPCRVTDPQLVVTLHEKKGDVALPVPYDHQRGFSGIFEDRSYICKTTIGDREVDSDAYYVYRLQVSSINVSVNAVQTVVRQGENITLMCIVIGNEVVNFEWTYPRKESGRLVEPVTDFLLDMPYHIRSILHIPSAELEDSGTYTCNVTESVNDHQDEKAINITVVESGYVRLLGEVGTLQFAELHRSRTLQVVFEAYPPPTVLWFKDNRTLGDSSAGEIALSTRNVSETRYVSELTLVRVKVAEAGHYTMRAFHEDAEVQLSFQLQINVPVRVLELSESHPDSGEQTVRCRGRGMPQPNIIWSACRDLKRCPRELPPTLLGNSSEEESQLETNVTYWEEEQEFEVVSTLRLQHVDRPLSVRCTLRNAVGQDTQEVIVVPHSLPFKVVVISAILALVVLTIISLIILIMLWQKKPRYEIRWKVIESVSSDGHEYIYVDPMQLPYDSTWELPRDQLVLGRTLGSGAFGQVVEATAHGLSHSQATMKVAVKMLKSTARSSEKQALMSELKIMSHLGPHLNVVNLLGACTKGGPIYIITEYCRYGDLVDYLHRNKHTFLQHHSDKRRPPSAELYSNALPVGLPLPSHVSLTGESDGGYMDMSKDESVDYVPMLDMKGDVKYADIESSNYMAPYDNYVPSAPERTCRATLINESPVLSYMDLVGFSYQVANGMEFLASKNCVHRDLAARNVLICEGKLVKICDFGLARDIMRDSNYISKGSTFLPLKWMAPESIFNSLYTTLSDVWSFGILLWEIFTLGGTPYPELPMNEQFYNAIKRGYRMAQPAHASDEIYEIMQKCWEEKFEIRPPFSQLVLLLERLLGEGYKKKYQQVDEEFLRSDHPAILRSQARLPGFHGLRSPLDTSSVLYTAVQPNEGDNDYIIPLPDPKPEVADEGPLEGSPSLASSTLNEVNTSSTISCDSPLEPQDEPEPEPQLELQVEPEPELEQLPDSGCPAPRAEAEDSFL
Sequence of Tyrosine-protein kinase ABL1 (P00519 whole entry, the tested form may be a part): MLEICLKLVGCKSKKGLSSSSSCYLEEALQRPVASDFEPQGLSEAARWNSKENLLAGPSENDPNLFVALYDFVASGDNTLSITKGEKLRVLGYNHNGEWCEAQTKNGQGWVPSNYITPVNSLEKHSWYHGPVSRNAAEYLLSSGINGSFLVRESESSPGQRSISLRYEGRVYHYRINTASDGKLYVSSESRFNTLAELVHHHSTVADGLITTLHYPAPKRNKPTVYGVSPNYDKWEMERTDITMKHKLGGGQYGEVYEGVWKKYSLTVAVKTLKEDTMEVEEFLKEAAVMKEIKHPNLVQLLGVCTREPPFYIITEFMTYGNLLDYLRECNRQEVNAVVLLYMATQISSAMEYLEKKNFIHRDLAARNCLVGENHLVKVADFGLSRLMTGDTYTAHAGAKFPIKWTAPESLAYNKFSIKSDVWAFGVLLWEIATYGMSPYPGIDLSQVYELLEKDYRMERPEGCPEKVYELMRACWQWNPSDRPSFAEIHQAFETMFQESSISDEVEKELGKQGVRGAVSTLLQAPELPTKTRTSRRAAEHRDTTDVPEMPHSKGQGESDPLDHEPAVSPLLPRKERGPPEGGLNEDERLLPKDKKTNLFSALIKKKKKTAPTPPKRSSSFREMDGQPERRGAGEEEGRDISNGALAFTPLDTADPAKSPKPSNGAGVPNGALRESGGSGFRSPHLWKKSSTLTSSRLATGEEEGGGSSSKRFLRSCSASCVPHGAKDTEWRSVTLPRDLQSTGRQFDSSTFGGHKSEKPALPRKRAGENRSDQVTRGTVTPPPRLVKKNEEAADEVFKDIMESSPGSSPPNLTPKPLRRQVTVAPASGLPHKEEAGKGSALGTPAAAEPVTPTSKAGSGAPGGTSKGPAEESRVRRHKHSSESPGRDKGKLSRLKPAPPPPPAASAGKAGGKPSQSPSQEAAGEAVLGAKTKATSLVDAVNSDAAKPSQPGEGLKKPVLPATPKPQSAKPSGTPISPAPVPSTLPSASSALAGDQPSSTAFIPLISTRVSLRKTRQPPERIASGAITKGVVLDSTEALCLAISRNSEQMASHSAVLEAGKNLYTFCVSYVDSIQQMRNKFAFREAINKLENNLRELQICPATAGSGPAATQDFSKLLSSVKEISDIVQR
Sequence of Bcr/Abl fusion protein (P00519 whole entry, the tested form may be a part): as above
Sequence of Bcr/Abl fusion protein (P11274 whole entry, further chain, the tested form may be a part): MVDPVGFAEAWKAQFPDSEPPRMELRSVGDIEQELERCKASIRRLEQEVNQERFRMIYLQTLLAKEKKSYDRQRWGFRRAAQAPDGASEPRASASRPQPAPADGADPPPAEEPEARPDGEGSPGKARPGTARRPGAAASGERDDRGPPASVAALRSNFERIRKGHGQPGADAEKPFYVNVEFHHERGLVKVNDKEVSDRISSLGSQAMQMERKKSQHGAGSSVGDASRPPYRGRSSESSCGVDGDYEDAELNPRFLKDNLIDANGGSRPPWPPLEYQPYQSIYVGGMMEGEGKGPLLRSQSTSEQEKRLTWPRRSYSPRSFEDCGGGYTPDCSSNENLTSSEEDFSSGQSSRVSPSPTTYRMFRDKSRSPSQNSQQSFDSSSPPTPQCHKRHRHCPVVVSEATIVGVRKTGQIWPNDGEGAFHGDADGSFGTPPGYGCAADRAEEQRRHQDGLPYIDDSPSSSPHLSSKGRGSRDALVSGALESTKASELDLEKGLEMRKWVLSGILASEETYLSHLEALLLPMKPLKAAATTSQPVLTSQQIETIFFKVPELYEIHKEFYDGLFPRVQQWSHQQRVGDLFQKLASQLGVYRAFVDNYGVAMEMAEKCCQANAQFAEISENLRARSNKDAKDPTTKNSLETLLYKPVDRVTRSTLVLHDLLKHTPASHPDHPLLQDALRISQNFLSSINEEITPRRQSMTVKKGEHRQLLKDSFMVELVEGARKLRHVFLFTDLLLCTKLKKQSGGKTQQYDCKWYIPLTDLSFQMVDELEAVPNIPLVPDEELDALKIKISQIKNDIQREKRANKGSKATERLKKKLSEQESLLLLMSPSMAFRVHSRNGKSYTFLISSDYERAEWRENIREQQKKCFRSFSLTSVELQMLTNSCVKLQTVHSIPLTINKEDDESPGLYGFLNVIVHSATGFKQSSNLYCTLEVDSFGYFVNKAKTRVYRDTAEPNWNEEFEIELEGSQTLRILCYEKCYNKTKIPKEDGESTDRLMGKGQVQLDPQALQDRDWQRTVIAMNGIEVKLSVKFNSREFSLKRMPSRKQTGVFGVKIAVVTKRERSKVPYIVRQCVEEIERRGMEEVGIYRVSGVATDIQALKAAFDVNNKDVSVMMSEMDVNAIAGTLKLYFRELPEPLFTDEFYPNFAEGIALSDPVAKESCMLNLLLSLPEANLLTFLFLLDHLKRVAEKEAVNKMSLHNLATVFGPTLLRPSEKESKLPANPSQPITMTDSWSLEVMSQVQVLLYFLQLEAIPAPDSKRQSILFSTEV
Sequence of Mast/stem cell growth factor receptor Kit (Homo sapiens) (P10721 whole entry): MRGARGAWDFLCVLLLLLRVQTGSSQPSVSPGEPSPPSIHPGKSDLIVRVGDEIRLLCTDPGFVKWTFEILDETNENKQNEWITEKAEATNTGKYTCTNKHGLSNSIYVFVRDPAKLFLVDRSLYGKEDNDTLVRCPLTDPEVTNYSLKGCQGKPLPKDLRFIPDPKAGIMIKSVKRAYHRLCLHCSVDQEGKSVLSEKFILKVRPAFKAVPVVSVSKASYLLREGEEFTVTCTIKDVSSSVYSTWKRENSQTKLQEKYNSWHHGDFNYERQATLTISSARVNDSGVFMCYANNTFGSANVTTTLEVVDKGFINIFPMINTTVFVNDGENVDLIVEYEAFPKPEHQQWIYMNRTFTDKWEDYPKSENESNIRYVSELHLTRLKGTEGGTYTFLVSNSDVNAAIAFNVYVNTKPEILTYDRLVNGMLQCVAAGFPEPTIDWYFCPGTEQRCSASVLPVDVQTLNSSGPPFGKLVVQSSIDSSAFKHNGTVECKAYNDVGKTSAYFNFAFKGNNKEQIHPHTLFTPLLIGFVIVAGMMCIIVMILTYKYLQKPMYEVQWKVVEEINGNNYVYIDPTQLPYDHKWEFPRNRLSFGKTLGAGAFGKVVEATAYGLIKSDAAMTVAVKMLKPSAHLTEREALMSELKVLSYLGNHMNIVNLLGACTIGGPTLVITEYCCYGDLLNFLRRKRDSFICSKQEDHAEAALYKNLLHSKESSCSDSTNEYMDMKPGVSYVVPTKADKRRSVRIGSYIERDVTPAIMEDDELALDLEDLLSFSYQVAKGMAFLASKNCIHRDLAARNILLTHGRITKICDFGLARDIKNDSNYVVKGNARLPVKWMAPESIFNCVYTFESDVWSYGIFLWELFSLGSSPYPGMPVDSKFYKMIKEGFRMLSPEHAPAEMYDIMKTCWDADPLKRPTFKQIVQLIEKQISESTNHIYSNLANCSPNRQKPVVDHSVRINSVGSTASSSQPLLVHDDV

Regarding `COc1ccc2[nH]c(C(=O)c3cc4c(F)cccc4[nH]3)cc2c1`, in test [1], the negative logarithm of the IC50 (pIC50) (as a rule, the negative decadic logarithm of the IC50, by convention in mol/L) is 5.09.

Regarding `COc1ccc2[nH]c(C(=O)c3cc4c(C)cccc4[nH]3)cc2c1`, in test [1], the pIC50 was 5.39. On to `COc1ccc2[nH]c(C(=O)c3cc4cc(F)ccc4[nH]3)cc2c1`, for which the pIC50 in test [1] is 6.40. Compound `O=C(c1cc2cc(O)ccc2[nH]1)c1cc2c(Br)cccc2[nH]1` had a pIC50 in test [1] of 5.21.

For `COc1cccc2[nH]c(C(=O)c3cc4ccccc4[nH]3)cc12`, the pIC50 in test [1] is 5.82. Turning to `Cc1cc2ncc(-c3ccccc3)nc2cc1C` [AG1295], the negative logarithm of the IC50 (pIC50) is 5.96 in test [2] and 5.27 in test [1]. The compound `COc1cccc2[nH]c(C(=O)c3cc4cc(O)ccc4[nH]3)cc12` showed a negative logarithm of the IC50 (pIC50) in test [1] of 6.02. Regarding `O=C(c1cc2cc(O)ccc2[nH]1)c1cc2cc(O)ccc2[nH]1`, the pIC50 is 7.40 in test [2]; 6.52 in test [1]; 7.48 in test [3]; 6.77 in test [4]; 5.89 in test [5]; 5.38 at Bcr/Abl fusion protein.

On to `COc1ccc2cc(C(=O)c3cc4cc(OCCN(C)C)ccc4[nH]3)[nH]c2c1`, for which the pIC50 in test [1] is 5.55. For `O=C(c1cc2ccccc2[nH]1)c1cc2cc(O)ccc2[nH]1`, the negative-log IC50 (pIC50) in test [2] is 6.24; in test [1] it was 6.70. In test [1], `O=C(c1cc2ccccc2[nH]1)c1cc2cc(F)ccc2[nH]1` had a negative logarithm of the IC50 (pIC50) of 6.12. `CCc1cccc2cc(C(=O)c3cc4cc(O)ccc4[nH]3)[nH]c12` had a negative logarithm of the IC50 (pIC50) in test [1] of 5.36. Still for that read-out and setting: under `Cc1ccc2cc(C(=O)c3cc4cc(O)ccc4[nH]3)[nH]c2c1` stands 6.24; under `O=C(c1cc2ccccc2[nH]1)c1cc2ccccc2[nH]1`, 6.00; under `COc1ccc2cc(C(=O)c3cc4cc(O)ccc4[nH]3)[nH]c2c1`, 6.19. `Cc1cccc2[nH]c(C(=O)c3cc4cc(O)ccc4[nH]3)cc12`: the figures for the negative-log IC50 (pIC50) in test [1] and in test [4] were 6.02 and 6.34, respectively. Also, the outcome in test [6] was inactive. For the compound `O=C(c1cc2cc(F)ccc2[nH]1)c1cc2cc(OCc3ccccc3)ccc2[nH]1`, the pIC50 was below 4.52 in test [2] and 5.24 in test [1]. In the case of `COc1ccc2[nH]c(Cc3cc4cc(F)ccc4[nH]3)cc2c1`, the pIC50 in test [2] and in test [1] was below 4.52 in each case. `COc1ccc2[nH]c(C(=O)c3cc4ccc(C)cc4[nH]3)cc2c1` showed a negative-log IC50 (pIC50) in test [1] of 6.29. In test [1], `O=C(c1cc2cc(F)ccc2[nH]1)c1cc2cc(OCCN3CCCCC3)ccc2[nH]1` showed a pIC50 of 6.30. Still for that read-out and setting: under `O=C(c1cc2cc(O)ccc2[nH]1)c1cc2c(Cl)cccc2[nH]1` stands 6.30. Still for that read-out and setting: under `Cc1ccc2[nH]c(C(=O)c3cc4cc(O)ccc4[nH]3)cc2c1` stands 5.46; under `Cc1cccc2[nH]c(C(=O)c3cc4cc(F)ccc4[nH]3)cc12`, 5.92. For `COc1ccc2[nH]c(C(=O)c3cc4cccc(Cl)c4[nH]3)cc2c1`, the negative-log IC50 (pIC50) in test [2] and in test [1] was below 4.52 each time.

As for `COc1ccc2cc(C(=O)c3cc4cc(OCc5ccccc5)ccc4[nH]3)[nH]c2c1`, the pIC50 in test [1] was below 4.52.

In test [1], `COc1ccc2[nH]c(C(=O)c3cc4c(Cl)cccc4[nH]3)cc2c1` gave a negative-log IC50 (pIC50) below 4.52. On the same count and under the same terms, under `O=C(c1cc2cc(O)ccc2[nH]1)c1cc2cc(F)ccc2[nH]1` stands 6.14. As for `COc1ccc2[nH]c(C(=O)c3cc4ccc(Cl)cc4[nH]3)cc2c1`, the negative logarithm of the IC50 (pIC50) in test [1] was 6.70; in test [4], 7.26. Turning to `COc1ccc2[nH]c(C(=O)c3cc4cc(C)ccc4[nH]3)cc2c1`, the pIC50 in test [1] was below 4.52. As to `COc1ccc2[nH]c(C(=O)c3cc4cc(Cl)ccc4[nH]3)cc2c1`, in test [1], the negative-log IC50 (pIC50) was 5.60. On the same count and under the same terms, under `O=C(c1cc2cc(O)ccc2[nH]1)c1cc2c(F)cccc2[nH]1` stands 6.21. Regarding `Cc1cccc2[nH]c(C(=O)c3cc4cc(OCCN5CCCCC5)ccc4[nH]3)cc12`, the pIC50 in test [1] is 5.00; in test [4], 5.92. On to `COc1cccc2cc(C(=O)c3cc4cc(O)ccc4[nH]3)[nH]c12`, for which, in test [1], the pIC50 was 5.54. Still for that read-out and setting: under `COc1ccc2[nH]c(C(=O)c3cc4ccc(F)cc4[nH]3)cc2c1` stands 6.08. With `O=C(c1cc2cc(O)ccc2[nH]1)c1cc2cccc(F)c2[nH]1`, the negative logarithm of the IC50 (pIC50) is below 4.52 in test [2] and 5.32 in test [1].

Compound `COc1ccc2cc(C(=O)c3cc4cc(OCCN5CCCCC5)ccc4[nH]3)[nH]c2c1` had a negative logarithm of the IC50 (pIC50) in test [1] of 6.00. On to `COc1ccc2[nH]c(Cc3cc4ccccc4[nH]3)cc2c1`, for which the pIC50 in test [2] and in test [1] was below 4.52 throughout. Consider `O=C(c1cc2ccccc2[nH]1)c1cc2cc(Oc3ccccc3)ccc2[nH]1`, for which the pIC50 in test [1] is 5.00. For `O=C(c1cc2cc(O)ccc2[nH]1)c1cc2ccc(F)cc2[nH]1`, in test [1], the pIC50 was 6.23. On the same count and under the same terms, under `COc1ccc2[nH]c(C(=O)c3cc4cc(Br)ccc4[nH]3)cc2c1` stands 5.07.
